“And” between values parts separate entries of the source, which are not always exact repeats. Equal values may be shown once.
System: HEK-293T
Test: Multiplex assay against HEK293T
Assay type: toxicity, cell-based
Conditions: human, number of replicates 2
Procedure, shortened: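 Compound was added to live cells that had been stained at seeding with Hoechst33342, BioTracker Green Microtubule Cytoskeleton Dye, MitoTracker Red and Annexin V Alexa Fluor 680, and imaging followed on a CQ1 microscope at 37°C and 5% CO2. CellPathfinder machine-learning gating divided cells into Hoechst high-intensity objects or normal cells, normal cells into healthy, pyknosed or fragmented nuclei, and pyknosed cells into mitotic or apoptotic. Tubulin, mitochondrial-mass and membrane-permeability phenotypes are per cents of healthy-nucleus cells.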

[1] = 12 h, 1 µM, compound concentration 1 uM
[2] = 12 h, 10 µM, compound concentration 10 uM
[3] = 24 h, 1 µM, compound concentration 1 uM
[4] = 24 h, 10 µM, compound concentration 10 uM
[5] = 48 h, 1 µM, compound concentration 1 uM
[6] = 48 h, 10 µM, compound concentration 10 uM

SMILES: CN(C)[C@H]1CC[C@H](Nc2ncc3ncnc(Nc4ccc(F)c(Cl)c4)c3n2)CC1
- Population Apoptotic (%) [1]: 46% and 50%
- Population Fragmented Nuclei (%) [1]: 4% and 5%
- Population Healthy Nuclei (%) [1]: 88% and 87%
- Population Hoechst High Intensity Objects (%) [1]: 9% and 10%
- Population Membrane Permeable-Phenotype (%) [1]: 2% and 1%
- Population Mitochondria Different-Phenotype (%) [1]: 14% and 10%
- Population Mitotic Cells (%) [1]: 53% and 50%
- Population Normal (%) [1]: 90% and 89%
- Population Pyknosed Nuclei (%) [1]: 7%
- Population Tubulin-Different-Phenotype (%) [1]: 45% and 36%
- Total Cell Count [1]: 608 and 681
- Population Apoptotic (%) [2]: 30% and 17%
- Population Fragmented Nuclei (%) [2]: 6% and 7%
- Population Healthy Nuclei (%) [2]: 82% and 79%
- Population Hoechst High Intensity Objects (%) [2]: 47% and 50%
- Population Membrane Permeable-Phenotype (%) [2]: 3% and 4%
- Population Mitochondria Different-Phenotype (%) [2]: 6% and 5%
- Population Mitotic Cells (%) [2]: 69% and 82%
- Population Normal (%) [2]: 52% and 49%
- Population Pyknosed Nuclei (%) [2]: 10% and 13%
- Population Tubulin-Different-Phenotype (%) [2]: 33% and 29%
- Total Cell Count [2]: 768 and 714
- Population Apoptotic (%) [3]: 40% and 51%
- Population Fragmented Nuclei (%) [3]: 7% and 8%
- Population Healthy Nuclei (%) [3]: 87% and 88%
- Population Hoechst High Intensity Objects (%) [3]: 10% and 11%
- Population Membrane Permeable-Phenotype (%) [3]: 2% and 1%
- Population Mitochondria Different-Phenotype (%) [3]: 4% and 3%
- Population Mitotic Cells (%) [3]: 60% and 48%
- Population Normal (%) [3]: 89% and 88%
- Population Pyknosed Nuclei (%) [3]: 4% and 2%
- Population Tubulin-Different-Phenotype (%) [3]: 21% and 22%
- Total Cell Count [3]: 1021 and 1110
- Population Apoptotic (%) [4]: 17% and 13%
- Population Fragmented Nuclei (%) [4]: 8% and 9%
- Population Healthy Nuclei (%) [4]: 82% and 77%
- Population Hoechst High Intensity Objects (%) [4]: 44% and 49%
- Population Membrane Permeable-Phenotype (%) [4]: 2%
- Population Mitochondria Different-Phenotype (%) [4]: 2% and 4%
- Population Mitotic Cells (%) [4]: 82% and 86%
- Population Normal (%) [4]: 55% and 50%
- Population Pyknosed Nuclei (%) [4]: 8% and 13%
- Population Tubulin-Different-Phenotype (%) [4]: 24% and 21%
- Total Cell Count [4]: 1161 and 1002
- Population Apoptotic (%) [5]: 17% and 35%
- Population Fragmented Nuclei (%) [5]: 23% and 21%
- Population Healthy Nuclei (%) [5]: 74% and 76%
- Population Hoechst High Intensity Objects (%) [5]: 12% and 15%
- Population Membrane Permeable-Phenotype (%) [5]: 4% and 3%
- Population Mitochondria Different-Phenotype (%) [5]: 0%
- Population Mitotic Cells (%) [5]: 82% and 64%
- Population Normal (%) [5]: 87% and 84%
- Population Pyknosed Nuclei (%) [5]: 2% and 1%
- Population Tubulin-Different-Phenotype (%) [5]: 9% and 13%
- Total Cell Count [5]: 2456 and 2598
- Population Apoptotic (%) [6]: 24% and 15%
- Population Fragmented Nuclei (%) [6]: 22% and 17%
- Population Healthy Nuclei (%) [6]: 74%
- Population Hoechst High Intensity Objects (%) [6]: 36% and 42%
- Population Membrane Permeable-Phenotype (%) [6]: 3%
- Population Mitochondria Different-Phenotype (%) [6]: 0%
- Population Mitotic Cells (%) [6]: 75% and 84%
- Population Normal (%) [6]: 63% and 57%
- Population Pyknosed Nuclei (%) [6]: 3% and 7%
- Population Tubulin-Different-Phenotype (%) [6]: 14% and 15%
- Total Cell Count [6]: 2410 and 1820

SMILES: CS(=O)(=O)c1ccc(C(=O)Nc2cccc(COc3ccc(Br)cc3CN3CC[C@@H](O)C3)c2)c(Cl)c1.O=CO
- Population Apoptotic (%) [1]: 57% and 47%
- Population Healthy Nuclei (%) [1]: 78% and 79%
- Population Mitotic Cells (%) [1]: 42% and 52%
- Total Cell Count [1]: 501 and 560
- Population Apoptotic (%) [2]: 44% and 57%
- Population Healthy Nuclei (%) [2]: 87% and 85%
- Population Mitotic Cells (%) [2]: 55% and 42%
- Total Cell Count [2]: 619 and 489
- Population Apoptotic (%) [3]: 54% and 48%
- Population Healthy Nuclei (%) [3]: 84% and 83%
- Population Mitotic Cells (%) [3]: 45% and 51%
- Total Cell Count [3]: 735 and 812
- Population Apoptotic (%) [4]: 50% and 66%
- Population Healthy Nuclei (%) [4]: 85% and 84%
- Population Mitotic Cells (%) [4]: 50% and 33%
- Total Cell Count [4]: 658 and 521
- Population Apoptotic (%) [5]: 30% and 25%
- Population Healthy Nuclei (%) [5]: 85%
- Population Mitotic Cells (%) [5]: 69% and 75%
- Total Cell Count [5]: 1702 and 1674
- Population Apoptotic (%) [6]: 40% and 59%
- Population Healthy Nuclei (%) [6]: 85%
- Population Mitotic Cells (%) [6]: 60% and 40%
- Total Cell Count [6]: 998 and 697

SMILES: CC(C)N(CCCCOCC(=O)NS(C)(=O)=O)c1cnc(-c2ccccc2)c(-c2ccccc2)n1 [SELEXIPAG]
- Population Apoptotic (%) [1]: 50% and 55%
- Population Fragmented Nuclei (%) [1]: 3% and 4%
- Population Healthy Nuclei (%) [1]: 81% and 80%
- Population Hoechst High Intensity Objects (%) [1]: 8% and 6%
- Population Membrane Permeable-Phenotype (%) [1]: 2%
- Population Mitochondria Different-Phenotype (%) [1]: 17% and 14%
- Population Mitotic Cells (%) [1]: 49% and 44%
- Population Normal (%) [1]: 91% and 93%
- Population Pyknosed Nuclei (%) [1]: 14% and 15%
- Population Tubulin-Different-Phenotype (%) [1]: 52% and 41%
- Total Cell Count [1]: 669 and 660
- Population Apoptotic (%) [2]: 58% and 64%
- Population Fragmented Nuclei (%) [2]: 5% and 6%
- Population Healthy Nuclei (%) [2]: 80% and 81%
- Population Hoechst High Intensity Objects (%) [2]: 9% and 10%
- Population Membrane Permeable-Phenotype (%) [2]: 1% and 0%
- Population Mitochondria Different-Phenotype (%) [2]: 14% and 15%
- Population Mitotic Cells (%) [2]: 41% and 35%
- Population Normal (%) [2]: 90% and 89%
- Population Pyknosed Nuclei (%) [2]: 14% and 11%
- Population Tubulin-Different-Phenotype (%) [2]: 51% and 44%
- Total Cell Count [2]: 616 and 713
- Population Apoptotic (%) [3]: 46% and 55%
- Population Fragmented Nuclei (%) [3]: 6% and 7%
- Population Healthy Nuclei (%) [3]: 83% and 81%
- Population Hoechst High Intensity Objects (%) [3]: 7% and 8%
- Population Membrane Permeable-Phenotype (%) [3]: 2% and 1%
- Population Mitochondria Different-Phenotype (%) [3]: 4% and 3%
- Population Mitotic Cells (%) [3]: 53% and 45%
- Population Normal (%) [3]: 92% and 91%
- Population Pyknosed Nuclei (%) [3]: 9% and 11%
- Population Tubulin-Different-Phenotype (%) [3]: 27% and 22%
- Total Cell Count [3]: 1034 and 989
- Population Apoptotic (%) [4]: 50% and 54%
- Population Fragmented Nuclei (%) [4]: 13% and 7%
- Population Healthy Nuclei (%) [4]: 77% and 82%
- Population Hoechst High Intensity Objects (%) [4]: 10% and 9%
- Population Membrane Permeable-Phenotype (%) [4]: 2% and 1%
- Population Mitochondria Different-Phenotype (%) [4]: 2% and 5%
- Population Mitotic Cells (%) [4]: 50% and 45%
- Population Normal (%) [4]: 89% and 90%
- Population Pyknosed Nuclei (%) [4]: 8% and 9%
- Population Tubulin-Different-Phenotype (%) [4]: 13% and 24%
- Total Cell Count [4]: 1214 and 906
- Population Apoptotic (%) [5]: 13% and 14%
- Population Fragmented Nuclei (%) [5]: 12% and 10%
- Population Healthy Nuclei (%) [5]: 83% and 86%
- Population Hoechst High Intensity Objects (%) [5]: 8%
- Population Membrane Permeable-Phenotype (%) [5]: 4% and 5%
- Population Mitochondria Different-Phenotype (%) [5]: 0%
- Population Mitotic Cells (%) [5]: 86% and 85%
- Population Normal (%) [5]: 91%
- Population Pyknosed Nuclei (%) [5]: 3%
- Population Tubulin-Different-Phenotype (%) [5]: 7%
- Total Cell Count [5]: 2736 and 2374
- Population Apoptotic (%) [6]: 25% and 19%
- Population Fragmented Nuclei (%) [6]: 25% and 22%
- Population Healthy Nuclei (%) [6]: 71% and 75%
- Population Hoechst High Intensity Objects (%) [6]: 9%
- Population Membrane Permeable-Phenotype (%) [6]: 5% and 7%
- Population Mitochondria Different-Phenotype (%) [6]: 0%
- Population Mitotic Cells (%) [6]: 74% and 80%
- Population Normal (%) [6]: 90%
- Population Pyknosed Nuclei (%) [6]: 2%
- Population Tubulin-Different-Phenotype (%) [6]: 8% and 13%
- Total Cell Count [6]: 3157 and 2195

SMILES: COc1ccc(-c2cc3c(C)nc(N)nc3n([C@H]3CC[C@H](OCCO)CC3)c2=O)cn1 [PF-04691502]
- Population Apoptotic (%) [1]: 74% and 67%
- Population Fragmented Nuclei (%) [1]: 3% and 2%
- Population Healthy Nuclei (%) [1]: 86% and 87%
- Population Hoechst High Intensity Objects (%) [1]: 12% and 13%
- Population Membrane Permeable-Phenotype (%) [1]: 0% and 2%
- Population Mitochondria Different-Phenotype (%) [1]: 36% and 56%
- Population Mitotic Cells (%) [1]: 25% and 32%
- Population Normal (%) [1]: 87% and 86%
- Population Pyknosed Nuclei (%) [1]: 10%
- Population Tubulin-Different-Phenotype (%) [1]: 60% and 67%
- Total Cell Count [1]: 425 and 310
- Population Apoptotic (%) [2]: 73% and 71%
- Population Fragmented Nuclei (%) [2]: 7% and 3%
- Population Healthy Nuclei (%) [2]: 69% and 75%
- Population Hoechst High Intensity Objects (%) [2]: 24% and 19%
- Population Membrane Permeable-Phenotype (%) [2]: 1% and 5%
- Population Mitochondria Different-Phenotype (%) [2]: 80% and 72%
- Population Mitotic Cells (%) [2]: 26% and 28%
- Population Normal (%) [2]: 75% and 80%
- Population Pyknosed Nuclei (%) [2]: 23% and 21%
- Population Tubulin-Different-Phenotype (%) [2]: 77% and 78%
- Total Cell Count [2]: 170 and 187
- Population Apoptotic (%) [3]: 71% and 78%
- Population Fragmented Nuclei (%) [3]: 7%
- Population Healthy Nuclei (%) [3]: 76% and 81%
- Population Hoechst High Intensity Objects (%) [3]: 24% and 20%
- Population Membrane Permeable-Phenotype (%) [3]: 1%
- Population Mitochondria Different-Phenotype (%) [3]: 40% and 55%
- Population Mitotic Cells (%) [3]: 28% and 21%
- Population Normal (%) [3]: 75% and 79%
- Population Pyknosed Nuclei (%) [3]: 16% and 10%
- Population Tubulin-Different-Phenotype (%) [3]: 64% and 68%
- Total Cell Count [3]: 314 and 266
- Population Apoptotic (%) [4]: 66% and 60%
- Population Fragmented Nuclei (%) [4]: 9% and 7%
- Population Healthy Nuclei (%) [4]: 70% and 77%
- Population Hoechst High Intensity Objects (%) [4]: 26% and 30%
- Population Membrane Permeable-Phenotype (%) [4]: 2% and 0%
- Population Mitochondria Different-Phenotype (%) [4]: 72% and 61%
- Population Mitotic Cells (%) [4]: 33% and 40%
- Population Normal (%) [4]: 73% and 69%
- Population Pyknosed Nuclei (%) [4]: 20% and 14%
- Population Tubulin-Different-Phenotype (%) [4]: 79% and 69%
- Total Cell Count [4]: 163 and 192
- Population Apoptotic (%) [5]: 70% and 77%
- Population Fragmented Nuclei (%) [5]: 9% and 10%
- Population Healthy Nuclei (%) [5]: 69% and 65%
- Population Hoechst High Intensity Objects (%) [5]: 28% and 27%
- Population Membrane Permeable-Phenotype (%) [5]: 0% and 1%
- Population Mitochondria Different-Phenotype (%) [5]: 42% and 44%
- Population Mitotic Cells (%) [5]: 29% and 22%
- Population Normal (%) [5]: 71% and 72%
- Population Pyknosed Nuclei (%) [5]: 20% and 24%
- Population Tubulin-Different-Phenotype (%) [5]: 69% and 75%
- Total Cell Count [5]: 275 and 280
- Population Apoptotic (%) [6]: 70% and 64%
- Population Fragmented Nuclei (%) [6]: 14% and 18%
- Population Healthy Nuclei (%) [6]: 74%
- Population Hoechst High Intensity Objects (%) [6]: 31% and 28%
- Population Membrane Permeable-Phenotype (%) [6]: 0% and 1%
- Population Mitochondria Different-Phenotype (%) [6]: 40% and 27%
- Population Mitotic Cells (%) [6]: 30% and 35%
- Population Normal (%) [6]: 68% and 71%
- Population Pyknosed Nuclei (%) [6]: 10% and 6%
- Population Tubulin-Different-Phenotype (%) [6]: 61% and 50%
- Total Cell Count [6]: 273 and 293

Reference: ChEMBL document CHEMBL5303300, “EUbOPEN Chemogenomics Library - Multiplex” (2023)
